How the values were obtained:
HL-60 [1] = assay: Antiproliferative activity against human HL60 cells at 33 uM by MTT assay; type: functional
How it was run: (§1)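 HL-60 cells kept in RPMI-1640 with 10% FBS, penicillin 100 U/mL and streptomycin at 37 °C under humidified CO2. Exponentially growing cells seeded at 1–2.5 × 10^4 cells/mL. Compound added after 24 h, with medium-only controls. Exposure 48 h, then viable cells read by MTT at 570 nm absorbance. Screened at four concentrations, with single-concentration data given at 33.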

Bel-7402 [2] = assay: Antiproliferative activity against human Bel7402 cells at 33 uM by SRB assay; type: functional
How it was run: (§2)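 Bel-7402 cells kept in RPMI-1640 with 10% FBS, penicillin 100 U/mL and streptomycin at 37 °C under humidified CO2. Exponentially growing cells seeded at 1–2.5 × 10^4 cells/mL. Compound added 24 h later, with medium only for controls. Incubation 48 h, then viable cells counted by SRB. Screened at four concentrations, with single-concentration data given at 33.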

HL-60 [3] = assay: Antiproliferative activity against human HL60 cells by MTT assay; type: functional, cell-based; how it was run: as §1
Bel-7402 [4] = assay: Antiproliferative activity against human Bel7402 cells by SRB assay; type: functional, cell-based; how it was run: as §2
CCRF S-180 = assay: Antiproliferative activity against mouse S180 cells; type: functional
H22 = assay: Antiproliferative activity against mouse H22 cells; type: functional
BGC-823 = assay: Antiproliferative activity against human BGC823 cells implanted in nude mouse; type: functional
Rattus norvegicus [5] = assay: Toxicity in rat at 10 g/kg after 10 days; settings: in vivo, 10000 mg/kg, 240 h
Rattus norvegicus [6] = assay: Toxicity in rat at 10 g/kg after 10 days assessed as change in body weight relative to control; settings: in vivo, 10000 mg/kg, 240 h

| Compound | inhibition at 33 µM (HL-60 [1]) | inhibition at 33 µM (Bel-7402 [2]) | further results |
| --- | --- | --- | --- |
| N#CC(CCSC(=S)N1CCN(c2ccccc2F)CC1)(c1ccccc1)c1ccccc1 | 0% | 4.3% | – |
| N#CC(CCSC(=S)N1CCN(c2ccccc2)CC1)(c1ccccc1)c1ccccc1 | 10.5% | 0% | – |
| Cc1ccc(Cl)cc1N1CCN(C(=S)SCCC(C#N)(c2ccccc2)c2ccccc2)CC1 | 0% | 14.6% | – |
| N#CC(CCSC(=S)N1CCN(C(=O)CCBr)CC1)(c1ccccc1)c1ccccc1 | 82.2% | 23.4% | – |
| COc1ccc(N2CCN(C(=S)SCCC(C#N)(c3ccccc3)c3ccccc3)CC2)cc1 | 8.5% | 14.9% | – |
| N#CC(CCSC(=S)N1CCN(S(=O)(=O)c2c(Cl)cccc2Cl)CC1)(c1ccccc1)c1ccccc1 | 0% | 0% | – |
| CS(=O)(=O)N1CCN(C(=S)SCCC(C#N)(c2ccccc2)c2ccccc2)CC1 | 24.9% | 13.4% | – |
| N#CC(CCSC(=S)N1CCN(S(=O)(=O)c2cccc([N+](=O)[O-])c2)CC1)(c1ccccc1)c1ccccc1 | 0% | 5.5% | – |
| N#CC(CCSC(=S)N1CCN(c2ccc(Cl)c(Cl)c2)CC1)(c1ccccc1)c1ccccc1 | 0.7% | 23.3% | – |
| N#CC(CCSC(=S)N1CCN(CCO)CC1)(c1ccccc1)c1ccccc1 | 92.5% | 57.7% | IC50 (HL-60 [3]): 24.5 µM; IC50 (Bel-7402 [4]): 11.7 µM |
| N#CC(CCSC(=S)N1CCNCC1)(c1ccccc1)c1ccccc1 | 98.7% | 95.5% | IC50 (HL-60 [3]): 5.3 µM; IC50 (Bel-7402 [4]): 11.5 µM |
| COc1ccc(S(=O)(=O)N2CCN(C(=S)SCCC(C#N)(c3ccccc3)c3ccccc3)CC2)cc1 | 1.5% | 5.4% | – |
| N#CC(CCSC(=S)N1CCN(C(c2ccccc2)c2ccc(Cl)cc2)CC1)(c1ccccc1)c1ccccc1 (centres undefined) | 2.7% | 18% | – |
| N#CC(CCSC(=S)N1CCN(C(=O)CCCl)CC1)(c1ccccc1)c1ccccc1 | 43.3% | 22% | – |
| N#CC(CCSC(=S)N1CCN(S(=O)(=O)c2ccc([N+](=O)[O-])cc2)CC1)(c1ccccc1)c1ccccc1 | 0% | 0.2% | – |
| COc1ccccc1N1CCN(C(=S)SCCC(C#N)(c2ccccc2)c2ccccc2)CC1 | 4.8% | 0% | – |
| CCCCN1CCN(C(=S)SCCC(C#N)(c2ccccc2)c2ccccc2)CC1 | -13.5% | 11% | – |
| N#CC(CCSC(=S)N1CCN(C(=O)c2ccco2)CC1)(c1ccccc1)c1ccccc1 | 30.4% | 17.7% | – |
| N#CC(CCSC(=S)N1CCN(S(=O)(=O)c2ccccc2)CC1)(c1ccccc1)c1ccccc1 | 0% | 0% | – |
| CN1CCN(C(=S)SCCC(C#N)(c2ccccc2)c2ccccc2)CC1.Cl | – | – | Activity (CCRF S-180): 46.4%; Activity (H22): 39.3%; Activity (BGC-823): 18.1%; Activity (Rattus norvegicus [5]): Not Active; Activity (Rattus norvegicus [6]): Not Active |

| Compound | inhibition at 33 µM (HL-60 [1]) | inhibition at 33 µM (Bel-7402 [2]) | further results |
| --- | --- | --- | --- |
| N#CC(CCSC(=S)N1CCN(S(=O)(=O)c2ccccc2[N+](=O)[O-])CC1)(c1ccccc1)c1ccccc1 | 0% | 0% | – |
| N#CC(CCSC(=S)N1CCN(c2ncccn2)CC1)(c1ccccc1)c1ccccc1 | 24.2% | 33.2% | – |
| CCCCCCN1CCN(C(=S)SCCC(C#N)(c2ccccc2)c2ccccc2)CC1 | 2.57% | 12.7% | – |
| N#CC(CCSC(=S)N1CCN(c2ccccn2)CC1)(c1ccccc1)c1ccccc1 | 31.8% | 22.6% | – |
| COc1cccc(N2CCN(C(=S)SCCC(C#N)(c3ccccc3)c3ccccc3)CC2)c1 | 9.8% | 15.5% | – |
| N#CC(CCSC(=S)N1CCN(S(=O)(=O)c2cccc(C(F)(F)F)c2)CC1)(c1ccccc1)c1ccccc1 | 0% | 0% | – |
| CCOC(=O)N1CCN(C(=S)SCCC(C#N)(c2ccccc2)c2ccccc2)CC1 | 0% | 35% | – |
| N#CC(CCSC(=S)N1CCN(c2ccc([N+](=O)[O-])cc2)CC1)(c1ccccc1)c1ccccc1 | 7.8% | 2.2% | – |
| N#CC(CCSC(=S)N1CCN(c2ccccc2Cl)CC1)(c1ccccc1)c1ccccc1 | 0% | 0% | – |
| N#CC(CCSC(=S)N1CCN(c2cccc(Cl)c2)CC1)(c1ccccc1)c1ccccc1 | 4.2% | 0% | – |
| CN1CCN(C(=S)SCCC(C#N)(c2ccccc2)c2ccccc2)CC1 | 79% | 75.2% | IC50 (HL-60 [3]): 9.9 µM; IC50 (Bel-7402 [4]): 27.1 µM |
| N#CC(CCSC(=S)N1CCN(Cc2ccccc2)CC1)(c1ccccc1)c1ccccc1 | 12.5% | 4.7% | – |
| Cc1ccccc1N1CCN(C(=S)SCCC(C#N)(c2ccccc2)c2ccccc2)CC1 | 0% | 0% | – |
| CS(=O)(=O)OCCC(=O)N1CCN(C(=S)SCCC(C#N)(c2ccccc2)c2ccccc2)CC1 | 0% | 1.09% | – |
| N#CC(CCSC(=S)N1CCN(S(=O)(=O)c2ccc(F)cc2)CC1)(c1ccccc1)c1ccccc1 | 0% | 9.7% | – |
| N#CC(CCSC(=S)N1CCN(c2ccc(F)cc2)CC1)(c1ccccc1)c1ccccc1 | 0% | 15.9% | – |
| N#CC(CCSC(=S)N1CCN(c2cccc(C(F)(F)F)c2)CC1)(c1ccccc1)c1ccccc1 | 8.5% | 26.3% | – |
| CCN1CCN(C(=S)SCCC(C#N)(c2ccccc2)c2ccccc2)CC1 | -7.81% | 4.97% | – |
| N#CC(CCSC(=S)N1CCN(Cc2ccc3c(c2)OCO3)CC1)(c1ccccc1)c1ccccc1 | 0% | 16.6% | – |
| N#CC(CCSC(=S)N1CCN(CCCl)CC1)(c1ccccc1)c1ccccc1 | 53.6% | 28.7% | – |

— ChEMBL document CHEMBL1146850, “Dithiocarbamic acid esters as anticancer agent. Part 1: 4-substituted-piperazine-1-carbodithioic acid 3-cyano-3,3-diphenyl-propyl esters” (Bioorg Med Chem Lett, 2006)
